1 compound from ChEMBL document CHEMBL4028864 (J Med Chem, 2017) can be followed below.

Data set [1] addresses Non-receptor tyrosine-protein kinase TYK2 (Homo sapiens, UniProt P29597). The experiment in a line: Inhibition of human TYK2 using KKSRGDYMTMQIG as substrate in presence of [gamma-33P]-ATP. The essentials:
(§1)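 Kinase inhibition was tested by radiometric "Hotspot" profiling at a contract laboratory with 10 μM ATP.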

In data set [2] the target is Inhibitor of nuclear factor kappa-B kinase subunit beta (Homo sapiens) (UniProt O14920). The experiment in a line: Inhibition of wild type human IKKbeta (M1 to S756 residues) expressed in mammalian cells assessed as residual activity at 1 uM by KINOMEscan assay relative to control. Type of data set: cell-based.
For data set [3], the target named is Histone deacetylase 11 (Homo sapiens, UniProt Q96DB2). The data set is described as follows: Inhibition of C-terminal His tagged human recombinant HDAC11 (1 to 347 residues) expressed in Baculovirus infected insect cells in presence of ATP. The essentials: (§2)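 HDAC enzyme inhibition was run by a contract laboratory.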
Data set [4] in a line: cells. In kind it is functional, cell-based. Conditions: Homo sapiens, KHYG, 48 h.
Data set [5] concerns the target T1, Tyrosine-protein kinase JAK3 (Homo sapiens, UniProt P52333).
T1 sequence (P52333 whole entry): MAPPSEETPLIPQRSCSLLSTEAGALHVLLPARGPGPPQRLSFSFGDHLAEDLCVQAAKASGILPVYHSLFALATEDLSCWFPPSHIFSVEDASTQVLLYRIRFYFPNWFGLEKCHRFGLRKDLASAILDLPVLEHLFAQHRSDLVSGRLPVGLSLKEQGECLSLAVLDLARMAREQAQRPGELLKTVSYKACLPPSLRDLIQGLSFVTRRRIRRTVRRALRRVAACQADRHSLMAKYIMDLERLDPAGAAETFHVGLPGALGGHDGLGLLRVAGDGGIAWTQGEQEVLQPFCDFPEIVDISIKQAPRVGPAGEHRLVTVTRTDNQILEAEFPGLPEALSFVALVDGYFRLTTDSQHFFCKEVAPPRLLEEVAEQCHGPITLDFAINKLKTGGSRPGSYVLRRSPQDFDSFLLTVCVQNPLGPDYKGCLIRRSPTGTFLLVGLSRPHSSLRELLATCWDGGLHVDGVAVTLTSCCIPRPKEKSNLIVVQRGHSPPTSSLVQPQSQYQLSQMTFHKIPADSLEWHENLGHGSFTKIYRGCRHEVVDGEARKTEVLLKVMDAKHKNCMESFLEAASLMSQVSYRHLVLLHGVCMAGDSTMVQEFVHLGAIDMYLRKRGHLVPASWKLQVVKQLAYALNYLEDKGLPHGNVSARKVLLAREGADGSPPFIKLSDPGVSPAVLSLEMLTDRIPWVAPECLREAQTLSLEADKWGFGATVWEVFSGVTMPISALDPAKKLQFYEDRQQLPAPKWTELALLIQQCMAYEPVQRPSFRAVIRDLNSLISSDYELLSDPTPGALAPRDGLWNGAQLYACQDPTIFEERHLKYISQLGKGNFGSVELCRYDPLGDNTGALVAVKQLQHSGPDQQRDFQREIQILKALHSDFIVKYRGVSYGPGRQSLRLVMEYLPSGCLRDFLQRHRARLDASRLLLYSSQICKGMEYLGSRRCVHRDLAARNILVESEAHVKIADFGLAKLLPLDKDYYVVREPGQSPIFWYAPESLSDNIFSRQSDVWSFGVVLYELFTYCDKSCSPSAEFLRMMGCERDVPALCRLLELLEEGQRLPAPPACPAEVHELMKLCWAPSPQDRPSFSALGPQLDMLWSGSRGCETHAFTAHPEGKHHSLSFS
The data set is described as follows: Inhibition of human JAK3 using GEEEEYFELVKKKK as substrate in presence of [gamma-33P]-ATP. The method in brief: as §1

Data set [6] has as its target Tyrosine-protein kinase JAK1 (Homo sapiens, UniProt P23458). The data set is described as follows: Inhibition of human JAK1 using poly[Glu:Tyr] as substrate in presence of [gamma-33P]-ATP. The method in brief: as §1
In data set [7] the target is Histone deacetylase 9 (Homo sapiens, UniProt Q9UKV0). The experiment in a line: Inhibition of HDAC9 (unknown origin) at 10 uM in presence of ATP relative to control. The method in brief: as §2
For data set [8], the system named is HL-60. The data set is described as follows: Antiproliferative activity against human HL60 cells. In kind it is functional, cell-based.
Data set [9] addresses Rho-associated protein kinase 2 (Homo sapiens) (UniProt O75116). The data set is described as follows: Inhibition of wild type human ROCK2 (M1 to T431 residues) expressed in mammalian cells assessed as residual activity at 1 uM by KINOMEscan assay relative to control. Type of data set: cell-based.
The subject of data set [10] is MCF7. The data set is described as follows: cells. In kind it is functional, cell-based. As to conditions: Homo sapiens, MCF7, 72 h.
Data set [11] has as its system MOLM-14. The experiment in a line: cells. In kind it is functional, cell-based. Conditions: Homo sapiens, MOLM-14, 48 h.
Data set [12] deals with Histone deacetylase 3/Nuclear receptor corepressor 2 (HDAC3/NCoR2) (Homo sapiens, UniProt O15379). The experiment in a line: Inhibition of human recombinant HDAC3 (1 to 428 residues)/N-terminal GST-tagged NCOR2 (395 to 489 residues) expressed in Baculovirus infected insect cells in presence of ATP. The method in brief: as §2
Data set [13] deals with Histone deacetylase 5 (Homo sapiens, UniProt Q9UQL6). The experiment in a line: Inhibition of C-terminal His tagged human recombinant HDAC5 (657 to 1123 residues) expressed in Baculovirus infected insect cells in presence of ATP. The method in brief:
as §2

Data set [14] in a line: AUC (0 to infinity) in Wistar rat at 5 mg/kg, po administered via gavage by LC-MS/MS analysis. Type of data set: ADME, organism-based. The arrangement: dose 5 mg/kg, time infinity, route oral. As to conditions: in vivo. The essentials: (§3)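 Wistar rats given a single 5 mg/kg oral dose. Plasma concentration–time profiles were plotted as mean ± SEM and sampled through 24 h postdose.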

For data set [15], the system named is PC-3. The experiment in a line: cells. In kind it is functional, cell-based. Conditions: Homo sapiens, PC-3, 72 h.
Data set [16] in a line: Cmax in Wistar rat at 5 mg/kg, po administered via gavage by LC-MS/MS analysis. Type of data set: ADME, organism-based. The arrangement: dose 5 mg/kg, route oral. Conditions: in vivo. The essentials:
as §3

Data set [17] in a line: Half life in rat liver microsome preincubated for 5 mins followed by NADPH addition by LC-MS/MS analysis. In kind it is ADME. Conditions: liver microsomes. (In general: Liver microsomes are a subcellular fraction often used to study metabolism.)
For data set [18], the target named is Protein deacetylase HDAC6 (Homo sapiens) (UniProt Q9UBN7). The data set is described as follows: Inhibition of HDAC6 in human KMS-12-BM cells assessed as increase in acetylated tubulin level up to 6 uM after 16 hrs by immunoblotting analysis. In kind it is cell-based. The essentials:
(§4)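 KMS-12-BM and MOLM-14 cells were treated for 16 h and then lysed. Acetylated tubulin was detected by immunoblotting, and membranes were reprobed for total tubulin as loading control.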

For data set [19] the target is unchanged. The data set is described as follows: Inhibition of HDAC6 in human MOLM14 cells assessed as increase in acetylated tubulin level up to 3 uM after 16 hrs by immunoblotting analysis. Type of data set: cell-based. The method in brief: as §4
In general terms: Immunoblotting shows a protein as a band on a membrane.

The target of data set [20] is Tyrosine-protein kinase JAK2 (Homo sapiens, UniProt O60674). The experiment in a line: Inhibition of human JAK2 using poly[Glu:Tyr] as substrate in presence of [gamma-33P]-ATP.
Data set [21] is described as follows: cells. Type of data set: ADME, cell-based. As to conditions: Homo sapiens, AC10, 24 h.
For data set [22], the target named is Histone deacetylase 2 (Homo sapiens, UniProt Q92769). The experiment in a line: Inhibition of C-terminal GST tagged human recombinant HDAC2 (1 to 488 residues) expressed in Baculovirus infected insect cells in presence of ATP. The essentials: as §2
Data set [23] in a line: cells. As to conditions: Homo sapiens, XG6, 48 h. In kind it is functional, cell-based.

Molecules are shown by their SMILES. pIC50: −log10 of the molar value. Activity calls are given as the source filed them. A value given as a limit tells only on which side of the number the result lay.

Protein deacetylase HDAC6 (Homo sapiens), sequence (Q9UBN7 whole entry): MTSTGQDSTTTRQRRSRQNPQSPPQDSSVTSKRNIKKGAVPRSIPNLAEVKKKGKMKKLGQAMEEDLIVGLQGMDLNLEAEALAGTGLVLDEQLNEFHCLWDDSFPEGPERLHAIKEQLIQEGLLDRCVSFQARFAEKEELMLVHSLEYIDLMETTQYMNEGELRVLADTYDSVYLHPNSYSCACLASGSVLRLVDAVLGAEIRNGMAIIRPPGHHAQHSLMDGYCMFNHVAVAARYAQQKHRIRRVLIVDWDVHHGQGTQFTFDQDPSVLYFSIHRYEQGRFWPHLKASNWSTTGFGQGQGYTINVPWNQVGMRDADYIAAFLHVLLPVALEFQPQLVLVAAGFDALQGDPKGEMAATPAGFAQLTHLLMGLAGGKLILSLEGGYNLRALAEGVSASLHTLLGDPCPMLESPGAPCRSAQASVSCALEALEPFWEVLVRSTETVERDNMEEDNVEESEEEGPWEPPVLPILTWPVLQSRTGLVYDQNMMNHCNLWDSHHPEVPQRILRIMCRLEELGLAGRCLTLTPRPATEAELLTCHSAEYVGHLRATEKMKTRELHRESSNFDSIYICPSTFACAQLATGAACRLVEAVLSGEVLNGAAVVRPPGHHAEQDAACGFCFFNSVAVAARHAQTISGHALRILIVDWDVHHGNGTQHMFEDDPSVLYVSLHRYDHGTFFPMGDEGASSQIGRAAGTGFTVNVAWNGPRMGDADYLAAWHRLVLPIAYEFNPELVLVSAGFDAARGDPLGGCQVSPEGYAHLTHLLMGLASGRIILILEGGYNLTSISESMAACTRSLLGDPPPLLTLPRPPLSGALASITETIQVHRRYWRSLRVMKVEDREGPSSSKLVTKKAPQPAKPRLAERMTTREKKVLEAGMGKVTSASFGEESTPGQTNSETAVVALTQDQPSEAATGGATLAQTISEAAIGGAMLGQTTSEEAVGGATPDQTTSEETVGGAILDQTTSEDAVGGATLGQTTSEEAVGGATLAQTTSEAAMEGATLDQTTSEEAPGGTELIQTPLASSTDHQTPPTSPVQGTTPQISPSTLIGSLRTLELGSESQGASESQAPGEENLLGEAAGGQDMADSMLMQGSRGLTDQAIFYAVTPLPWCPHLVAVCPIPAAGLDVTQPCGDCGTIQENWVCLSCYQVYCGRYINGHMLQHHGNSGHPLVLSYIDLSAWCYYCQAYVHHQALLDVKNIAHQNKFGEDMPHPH
Histone deacetylase 11, sequence (Q96DB2 whole entry, the tested form may be a part): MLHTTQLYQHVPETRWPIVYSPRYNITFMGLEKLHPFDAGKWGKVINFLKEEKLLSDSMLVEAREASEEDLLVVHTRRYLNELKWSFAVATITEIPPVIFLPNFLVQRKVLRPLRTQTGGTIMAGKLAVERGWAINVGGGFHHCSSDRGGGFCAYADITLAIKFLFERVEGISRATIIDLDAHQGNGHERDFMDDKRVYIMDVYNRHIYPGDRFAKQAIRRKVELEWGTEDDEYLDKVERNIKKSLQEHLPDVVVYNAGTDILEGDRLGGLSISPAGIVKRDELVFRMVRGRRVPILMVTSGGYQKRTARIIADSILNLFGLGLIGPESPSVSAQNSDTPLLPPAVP
Tyrosine-protein kinase JAK1, sequence (P23458 whole entry): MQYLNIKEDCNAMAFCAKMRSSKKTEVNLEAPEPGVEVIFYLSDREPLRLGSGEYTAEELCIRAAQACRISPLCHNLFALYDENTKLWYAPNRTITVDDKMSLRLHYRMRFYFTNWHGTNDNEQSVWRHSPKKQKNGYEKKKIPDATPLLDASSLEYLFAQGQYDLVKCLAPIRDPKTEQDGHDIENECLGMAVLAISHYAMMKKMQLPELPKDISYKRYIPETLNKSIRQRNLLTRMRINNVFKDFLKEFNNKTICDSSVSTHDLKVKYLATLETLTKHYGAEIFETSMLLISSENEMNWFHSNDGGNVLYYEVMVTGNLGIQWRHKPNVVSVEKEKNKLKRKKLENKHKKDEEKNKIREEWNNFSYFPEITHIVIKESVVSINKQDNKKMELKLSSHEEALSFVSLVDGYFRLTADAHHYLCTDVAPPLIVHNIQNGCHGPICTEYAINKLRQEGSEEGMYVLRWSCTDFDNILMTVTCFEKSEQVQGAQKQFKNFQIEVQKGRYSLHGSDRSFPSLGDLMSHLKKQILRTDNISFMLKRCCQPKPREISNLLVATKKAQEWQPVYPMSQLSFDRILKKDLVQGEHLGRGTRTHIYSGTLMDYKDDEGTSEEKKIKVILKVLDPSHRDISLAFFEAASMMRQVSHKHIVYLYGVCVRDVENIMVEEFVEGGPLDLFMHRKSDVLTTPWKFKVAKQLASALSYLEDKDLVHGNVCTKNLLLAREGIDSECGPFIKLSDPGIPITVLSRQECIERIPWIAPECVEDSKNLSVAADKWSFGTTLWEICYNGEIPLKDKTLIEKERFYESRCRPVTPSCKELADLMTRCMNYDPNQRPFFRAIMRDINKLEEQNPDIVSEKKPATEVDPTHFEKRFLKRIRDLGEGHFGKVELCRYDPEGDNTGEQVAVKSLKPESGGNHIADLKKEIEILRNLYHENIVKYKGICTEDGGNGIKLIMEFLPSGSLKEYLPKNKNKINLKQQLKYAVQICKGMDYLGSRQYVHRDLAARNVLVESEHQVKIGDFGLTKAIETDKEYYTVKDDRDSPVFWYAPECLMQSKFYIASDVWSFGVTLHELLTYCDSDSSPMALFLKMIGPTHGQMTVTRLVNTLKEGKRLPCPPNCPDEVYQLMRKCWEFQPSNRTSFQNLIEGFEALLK
Tyrosine-protein kinase JAK2, sequence (O60674 whole entry): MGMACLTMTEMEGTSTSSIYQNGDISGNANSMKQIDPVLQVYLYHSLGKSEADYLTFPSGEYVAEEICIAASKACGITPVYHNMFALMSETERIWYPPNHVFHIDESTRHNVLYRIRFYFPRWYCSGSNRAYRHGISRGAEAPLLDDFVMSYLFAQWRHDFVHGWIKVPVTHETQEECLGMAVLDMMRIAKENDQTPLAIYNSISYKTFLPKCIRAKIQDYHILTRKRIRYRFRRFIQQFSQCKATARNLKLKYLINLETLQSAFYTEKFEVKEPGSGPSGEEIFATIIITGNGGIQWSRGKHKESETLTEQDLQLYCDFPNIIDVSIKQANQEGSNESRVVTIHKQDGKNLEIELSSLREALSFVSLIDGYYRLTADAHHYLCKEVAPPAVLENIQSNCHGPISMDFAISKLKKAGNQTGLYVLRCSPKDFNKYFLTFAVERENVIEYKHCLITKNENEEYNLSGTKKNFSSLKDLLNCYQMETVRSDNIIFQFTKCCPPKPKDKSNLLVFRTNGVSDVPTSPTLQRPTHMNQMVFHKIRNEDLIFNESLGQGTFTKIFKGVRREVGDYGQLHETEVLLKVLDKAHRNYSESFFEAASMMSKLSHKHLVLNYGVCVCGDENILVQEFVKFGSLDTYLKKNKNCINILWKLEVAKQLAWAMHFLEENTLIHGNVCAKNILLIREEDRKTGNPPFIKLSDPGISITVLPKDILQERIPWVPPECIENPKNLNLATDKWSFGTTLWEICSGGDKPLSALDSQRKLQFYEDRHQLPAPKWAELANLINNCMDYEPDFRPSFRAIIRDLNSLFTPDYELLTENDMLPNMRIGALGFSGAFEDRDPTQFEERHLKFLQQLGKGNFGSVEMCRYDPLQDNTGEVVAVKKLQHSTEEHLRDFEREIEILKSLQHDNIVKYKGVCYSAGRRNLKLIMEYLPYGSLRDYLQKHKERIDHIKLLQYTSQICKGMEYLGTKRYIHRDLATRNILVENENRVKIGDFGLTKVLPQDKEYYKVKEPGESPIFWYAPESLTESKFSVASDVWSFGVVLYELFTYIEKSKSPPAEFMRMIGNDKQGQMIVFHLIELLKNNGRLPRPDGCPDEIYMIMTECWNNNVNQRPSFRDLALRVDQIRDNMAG
Histone deacetylase 2, sequence (Q92769 whole entry, the tested form may be a part): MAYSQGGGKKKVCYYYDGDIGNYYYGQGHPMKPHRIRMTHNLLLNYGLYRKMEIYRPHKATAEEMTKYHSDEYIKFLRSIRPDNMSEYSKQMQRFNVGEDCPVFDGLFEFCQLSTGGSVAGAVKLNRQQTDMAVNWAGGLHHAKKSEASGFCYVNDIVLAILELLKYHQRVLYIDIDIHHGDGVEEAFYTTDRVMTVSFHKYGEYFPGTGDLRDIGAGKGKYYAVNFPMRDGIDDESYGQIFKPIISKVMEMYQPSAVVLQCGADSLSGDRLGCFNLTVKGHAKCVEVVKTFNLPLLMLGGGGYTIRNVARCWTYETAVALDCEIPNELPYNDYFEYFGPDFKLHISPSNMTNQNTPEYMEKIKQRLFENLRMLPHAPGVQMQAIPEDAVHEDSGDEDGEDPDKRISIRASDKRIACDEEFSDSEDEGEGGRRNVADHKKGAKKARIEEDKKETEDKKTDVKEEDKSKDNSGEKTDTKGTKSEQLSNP
Inhibitor of nuclear factor kappa-B kinase subunit beta (Homo sapiens), sequence (O14920 whole entry, the tested form may be a part): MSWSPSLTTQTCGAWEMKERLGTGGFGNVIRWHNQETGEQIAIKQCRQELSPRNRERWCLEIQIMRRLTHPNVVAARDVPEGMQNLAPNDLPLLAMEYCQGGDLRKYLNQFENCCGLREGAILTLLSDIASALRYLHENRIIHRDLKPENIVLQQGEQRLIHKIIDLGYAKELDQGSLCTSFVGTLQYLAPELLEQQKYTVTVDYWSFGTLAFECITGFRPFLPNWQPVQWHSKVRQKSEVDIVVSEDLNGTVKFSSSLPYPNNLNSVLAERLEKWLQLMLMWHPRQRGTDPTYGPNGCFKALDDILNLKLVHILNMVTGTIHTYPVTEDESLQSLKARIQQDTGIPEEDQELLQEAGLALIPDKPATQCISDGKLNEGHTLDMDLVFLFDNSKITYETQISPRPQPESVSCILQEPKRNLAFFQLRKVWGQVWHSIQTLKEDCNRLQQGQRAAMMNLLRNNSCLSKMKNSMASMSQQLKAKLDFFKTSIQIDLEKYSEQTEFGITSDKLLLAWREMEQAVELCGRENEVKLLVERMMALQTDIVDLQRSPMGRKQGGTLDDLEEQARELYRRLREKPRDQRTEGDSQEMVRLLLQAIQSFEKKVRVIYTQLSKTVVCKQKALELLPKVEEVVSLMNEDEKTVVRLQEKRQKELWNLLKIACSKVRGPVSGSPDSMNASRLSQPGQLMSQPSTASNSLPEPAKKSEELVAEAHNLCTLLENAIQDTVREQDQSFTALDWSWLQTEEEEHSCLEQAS

Take `O=C(CCCCCCn1cc(-c2ncnc3[nH]ccc23)cn1)NO`: the negative-log IC50 (pIC50) in data set [1] is 6.73; in data set [3], 7.51; in data set [4], 6.24; in [5], 6.24; in [6], 7.77; in data set [8], 5.13. The pIC50 in data set [10] was 6.08; in [11], 6.13; in data set [12], 8.41; in data set [13], 4.98; in data set [15] it was 5.62; in [20], 7.12. The pIC50 is below 4.00 in data set [21], 8.24 in data set [22] and 5.70 in data set [23]. Moreover, the Activity in [2] turned out to be 30%; in data set [9] it was 29%. Besides, the inhibition in [7] amounted to 30%. The compound also yielded an AUC(0-inf) in data set [14] of 0.0123 µg·h/mL. In data set [16], this compound showed a Cmax of 0.0159 µg/mL. The compound further came in with a half-life in [17] above 3.33 h. Besides, the inhibition result in data set [18] and in data set [19] was “Active” throughout.

What is called pIC50 is the negative decadic logarithm of the IC50, by convention in mol/L. For orientation: inhibition means the share of the control response that was lost under treatment. Broadly, the AUC(0-inf) is the area under the concentration-time curve extrapolated to infinity. A high value points to more exposure. In general, Cmax refers to the highest concentration seen after dosing. Broadly, the half-life is the time needed for the level to fall by half in the phase considered. Read a high half-life as slow decline.
